This note sets out measurements from ChEMBL document CHEMBL2331406, “In vitro activity of scorpiand-like azamacrocycle derivatives in promastigotes and intracellular amastigotes of Leishmania infantum and Leishmania braziliensis” (Eur J Med Chem, 2013).

The test system of test [1] is Leishmania braziliensis. The test is described as follows: Antileishmanial activity against promastigote form of Leishmania braziliensis MHOM/BR/1975/M2904 assessed as structural alterations at IC25 concentration after 96 hrs by MET microscopic analysis. The class given is functional. As to conditions: MHOM/BR/75/M2904. An outline of the steps: (§1)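 Promastigotes at 5 × 10^5 cells/mL in MTL medium with compound at IC25 for 96 h. Ultrastructure examined by transmission electron microscopy against untreated control parasites.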

Test [2] relates to Leishmania braziliensis. The experiment in a line: Antileishmanial activity against promastigote form of Leishmania braziliensis MHOM/BR/1975/M2904 assessed as nuclear alterations at IC25 concentration after 96 hrs by MET microscopic analysis. The class given is functional. As to conditions: MHOM/BR/75/M2904. An outline of the steps:
as §1

Calls of active or inactive are those of the source. No cut-off for these calls is given here.

Regarding `Cl.c1cc2nc(c1)CNCCN(CCNCc1cccc3ccccc13)CCNC2`, in the test with Leishmania braziliensis [1], the outcome was inactive.

As for `Cl.c1ccc(CNCCN2CCNCc3cccc(n3)CNCC2)nc1`, the outcome in the test on Leishmania braziliensis [2] was inactive.
